In the RNAGym collection of RNA variant scans (doi:10.1126/science.aae0568):
This sample holds only a part of the variants without activity.

B1: tRNA (parent)
chain: GUUCCGUUGGCGUAAUGGUAACGCGUCUCCCUCCUAAGGAGAAGACUGCGGGUUCGAGUCCCGUACGGAACG

Variants of: B1
Experiment: yeast fitness relative to wild type (ratio to wild type); higher = fitter; tRNA-Arg(CCU), competitive growth, 37 C, YPD
Method in brief: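 Amplicons of the tRNA-Arg(CCU) gene were sequenced, 100-nucleotide paired-end, from the start population and from each end population of a pooled yeast competition. The competition, in six parallel replicates, lasted 24 hours in YPD at 37°C. Fitness relative to wild type was calculated from changes in genotype frequencies. Genotypes had to have ≥ 100 starting reads, and estimates < 0.5 were set to 0.5.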

| Variant | yeast fitness |
| --- | --- |
| A20C U54C C55U | ≤ 0.5 |
| C27A A57C C66U | 0.538 |
| C4A C46U C55U | ≤ 0.5 |
| G23C A36C | ≤ 0.5 |
| U16G C34G A42G C49G C62U A69C | 0.506 |
| A15U G18C | 0.589 |
| C4U C34G | 0.768 |
| U26A C33A | 0.689 |
| C4U A40U G68U | 0.708 |
| G10C C34A U53A U54G | ≤ 0.5 |
| G10A A42G | 0.656 |
| A15U C46A C61G A69G | ≤ 0.5 |
| C5G G12A C31U C49G | ≤ 0.5 |
| C5U C11U G25C A45C C62A A70U | 0.611 |
| U2A A36G C49A C61U | ≤ 0.5 |
| C31G C55G A65G | ≤ 0.5 |
| U26C C30U C46A U47G G50A | ≤ 0.5 |
| A15G G23A A36G C55A | ≤ 0.5 |
| C11A A37U C62A C66U | ≤ 0.5 |
| C4U A21G A70U | 0.78 |
| C11A G18C A45C A57C G68C | ≤ 0.5 |

| Variant | yeast fitness |
| --- | --- |
| U19G A43U C66A | 0.6 |
| C5U G9A U54C C61G | 0.673 |
| C30U C46A A70C | 0.82 |
| C34G A40G G48C G63A C66U | 0.605 |
| U3A A14G C46G | 0.62 |
| C5G G12A A14G U35A | ≤ 0.5 |
| G10A U64C | 0.793 |
| U2C U26G A70U | 0.703 |
| U2A U13G A40C G41C A57G G63C A65U | ≤ 0.5 |
| A40G A70C | 0.946 |
| C11U U28C U32G | 0.569 |
| A21C U32C C60G | ≤ 0.5 |
| A21C C24U U32A C62G | 0.539 |
| C4A A15G C31G G50A | ≤ 0.5 |
| C31U G41C A43C C60G | ≤ 0.5 |
| A14U G17A G23C C29U C34G A45C U54G | ≤ 0.5 |
| C22G C60A | 0.679 |
| C29G A40U G50C G67U A69G | ≤ 0.5 |
| U2C G56A A65G | 1.27 |
| C49G C55A | 0.619 |
| A36C G52C C66U | 0.54 |

| Variant | yeast fitness |
| --- | --- |
| C5G C30G A65C C66U | ≤ 0.5 |
| C27U G44A | 0.887 |
| U19G A20U C27G A36G | ≤ 0.5 |
| C11U G39U | 0.835 |
| U3G G44A C66U | 0.582 |
| A15G C31U C60U | 0.543 |
| C22U U59A C61G | 0.547 |
| G18A C22U C24G | ≤ 0.5 |
| G17C A37C | 0.644 |
| C4U C49U | 0.989 |
| U16G G41A A69U | 0.527 |
| U19G C34A | 0.87 |
| C22G C49G C62G | ≤ 0.5 |
| U7G A15G U19C A21G G41A | 0.535 |
| C4U A37G G39C C61U | ≤ 0.5 |
| C11A C27G U35A A43U U54C A65G | 0.659 |
| U3G C55U | 0.784 |
| U32G G38A C61G A70G | ≤ 0.5 |
| C11U C31G C49U G67A | ≤ 0.5 |
| G9A A15U C33G G39A C62A | ≤ 0.5 |
| C31U C46A A57C A65U | ≤ 0.5 |

| Variant | yeast fitness |
| --- | --- |
| A21C U47A C60U G67C | ≤ 0.5 |
| U35C A37C G39A | ≤ 0.5 |
| G10A A15C A70U | ≤ 0.5 |
| C31G G58A C61A | 0.708 |
| C4U C30A C62U | 0.792 |
| U8A G48C | 0.761 |
| U7C C46U C61A G67A | 0.561 |
| G10C U13A C31A C62U | ≤ 0.5 |
| C5G G51C C55G A57U C66U | ≤ 0.5 |
| C24U A43U G56A | 0.837 |
| C24A C60U C61G G67A | 0.614 |
| C5U C22A A36U | 0.828 |
| C24G U35A A40C G52A C60A C61G | ≤ 0.5 |
| C11G A15U C22U A42G | ≤ 0.5 |
| C5G C27A A37C C55G | ≤ 0.5 |
| G12C A20G C46G | 0.548 |
| C33G G44A G56A | ≤ 0.5 |
| C4U G25A C34G G52U | ≤ 0.5 |
| C11A A15G C49U | 0.55 |
| G9A U13A C24A A45C | ≤ 0.5 |
